Assay outcomes from PubChem.
TAAR1 antag: antagonists of human TAAR1. Q96RJ0. CHO RD-HGA16 TAAR1, Fluo-8 calcium fluorescence, antagonist. inhibition, % at 3 µM. 1.5% of 360,000 active;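 active = inhibition above a per-plate cutoff, the mean inhibition of test compounds on that plate plus 3 SD, cut at about 49% in these data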
Target sequence (Q96RJ0 whole entry, looked up): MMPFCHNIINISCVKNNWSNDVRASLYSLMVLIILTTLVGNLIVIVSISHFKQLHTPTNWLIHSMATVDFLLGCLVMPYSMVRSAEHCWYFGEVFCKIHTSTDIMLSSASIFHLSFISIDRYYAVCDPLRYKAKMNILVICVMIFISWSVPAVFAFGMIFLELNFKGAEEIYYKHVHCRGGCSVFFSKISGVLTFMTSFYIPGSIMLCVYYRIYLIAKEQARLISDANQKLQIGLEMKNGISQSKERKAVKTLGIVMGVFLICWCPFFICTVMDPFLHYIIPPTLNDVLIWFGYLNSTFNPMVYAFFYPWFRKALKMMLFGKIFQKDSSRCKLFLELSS
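Test system: hTAAR1-expressing CHO RD-HGA16 cells, Gα16-coupled; Probe or stimulus: EC80 β-phenethylamine stimulus; Compound dosing: single nominal final test compound concentration of 3 µM; Timing: 140 s kinetic read after compound, 140 s after agonist; Signal: Fluo-8 calcium-sensitive fluorescence; Measure: % inhibition of agonist calcium response; Controls: DMSO and EC80 PEA controls.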
OXTR agonist: agonists of human oxytocin receptor; P30559; CHO-OTR cells, Fluo-8 calcium fluorescence; normalized: DMSO 0%, oxytocin 100%; activation, % at 3 µM; 0.32% of 320,000 active; AID 2435;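 active = activation above the mean of all tested compounds plus 3 SD, cutoff set per screening run, cut at about 20% in these data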;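 also: peak over basal fluorescence ratio from a 100 s FLIPR kinetic read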
Target sequence (P30559 whole entry, looked up): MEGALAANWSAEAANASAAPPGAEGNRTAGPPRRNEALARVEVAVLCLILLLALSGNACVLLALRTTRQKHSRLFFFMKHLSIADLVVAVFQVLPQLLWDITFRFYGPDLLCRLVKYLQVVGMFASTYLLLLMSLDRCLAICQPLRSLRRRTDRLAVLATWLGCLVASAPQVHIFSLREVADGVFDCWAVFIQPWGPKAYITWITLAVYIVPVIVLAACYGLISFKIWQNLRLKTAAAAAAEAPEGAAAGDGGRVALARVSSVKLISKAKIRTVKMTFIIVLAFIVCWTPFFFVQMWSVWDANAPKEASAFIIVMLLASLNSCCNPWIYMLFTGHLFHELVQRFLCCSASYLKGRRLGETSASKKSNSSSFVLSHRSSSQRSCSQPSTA
OXTR potentiate: potentiators of human oxytocin receptor. 0.061% of 320,000 active. CHO-OTR cells, Fluo-8 calcium fluorescence, potentiator mode; 0% = oxytocin EC15, 100% = EC100. P30559. activation, % at 3 µM;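 active = activation above that plate's cutoff, the mean activation of tested compounds plus 3 SD, cut at about 6.6% in these data, passing the limit was not always enough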
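Assay system: CHO-OTR cells, human receptor / Also added: oxytocin at about EC15, sub-maximal agonist stimulus / Dosing: single dose, 3.0 µM nominal final compound concentration / Incubation: 6 min pre-incubation, 100 s read / Technique: Fluo-8 calcium dye fluorescence / Read-out: % activation vs EC15 and EC100 oxytocin / Benchmarks: EC15 oxytocin low, 75 nM oxytocin high / Replicates: singlicate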
V1aR counter: counter-screen for oxytocin receptor agonists: human V1a receptor agonists | CHO-V1R cells, Fluo-8 calcium fluorescence, agonist mode; 0% DMSO, 100% 3 nM vasopressin | activation, % at 3 µM | AID 2797 | 0.25% of 320,000 active;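 active = activation above the mean activation of all tested compounds plus 3 SD, per screening run, cut at about 20% in these data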;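 also: signal is peak over basal fluorescence ratio across a 100 second FLIPR read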
TAAR1 ag: human TAAR1 agonism; Q96RJ0; CHO RD-HGA16 TAAR1, Fluo-8 calcium fluorescence; vehicle wells 0%, saturating PEA agonist 100%; activation, % at 3 µM; 0.99% of 360,000 active;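 active = activation above the mean activation of all test compounds in the run plus 3 SD, cut at about 38% in these data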
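System: CHO-derived RD-HGA16 cells with stable Gα16 and human TAAR1 / Times: 17-24 h plating, Fluo-8 75 min 37 °C, 30 min RT / Technique: calcium-sensitive Fluo-8 signal, excitation 470-495, emission 515-575 nm / Measure: % activation relative to PEA EC100 response / Benchmarks: DMSO and PEA EC100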
OXTR ag confirm: confirmation of human oxytocin receptor agonists; CHO-OTR cells, Fluo-8 calcium fluorescence, agonist; 20% of 390 active; shares compounds with OXTR agonist; AID 434963; activation, % at 3 µM;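 active = mean activation above about 20% derived from the earlier single-dose screen, limit read from the data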;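 also: peak over minimum fluorescence ratio per well during a 100 second FLIPR read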
V1R ag counter 3x: counter-screen for oxytocin receptor agonists: V1a receptor agonists. AID 434991. shares compounds with OXTR agonist. 10% of 390 active. activation, % at 3 µM. CHO-V1R cells, Fluo-8 calcium fluorescence, agonist;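 active = mean activation over triplicate exceeds the hit threshold set in the earlier primary screen, cut at about 20% in these data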;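 also: peak over basal fluorescence ratio within a 100 second read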
Numbers stand for hits; i = inactive; nt = not tested or not shown; ! = not confirmed by another sample. Sampled rows, rich in hits. Any-hit rate of the full collection: about 2.3%.

SMILES | TAAR1 antag | OXTR agonist | OXTR potentiate | V1aR counter | TAAR1 ag | OXTR ag confirm | V1R ag counter 3x
CCOC(=O)c1c(C)n(-c2ccc(C)cc2)c2ccc(OCC(O)CNCC3CCCO3)cc12 (centres undefined) | nt | 20 | i | i | nt | i | i
COc1ccccc1CNCC(O)Cn1c2ccccc2c2ccccc21 (centres undefined) | i | 22 | i | i | i | i | i
Cc1ccc(NS(=O)(=O)c2ccc(C(=O)OCC(=O)N3CCCCC3)cc2)cc1 | i | 24 | i | i | 41 | i | i
CCC(=O)c1ccc(OCC(=O)OCc2csc(CC(=O)Nc3ccccc3C)n2)cc1 | i | nt | nt | nt | i | nt | nt
COc1ccc(-c2csc(N(CCCN(C)C)C(=O)c3ccccc3Cl)n2)cc1 | i | 23 | i | i | i | i | i
Cc1ccc(-c2noc(CCC(=O)NCCc3ccccc3Cl)n2)cc1 | nt | 20 | i | i | nt | i | i
COc1cc(CNCCO)cc(Cl)c1OCc1ccc(Cl)cc1Cl | i | 20 | i | i | i | i | i
O=C(NCc1ccccc1)c1sc(=S)n2c1[nH]c(=O)c1ccccc12 | i | 21 | i | i | 44 | i | i
COc1ccc(/C=N/Nc2cc(=O)n(C)c(=O)n2C)cc1OC | i | i | i | i | i | nt | nt
CCOc1ccc(Nc2nc(NCC3CCCO3)c3ccccc3n2)cc1 (centres undefined) | i | 20 | i | i | i | i | i
CCCCCCCCNC(C)C(O)c1ccc(SC(C)C)cc1 (centres undefined) | i | 23 | i | i | i | i | i
CCOC(=O)c1ccc(NS(=O)(=O)c2ccc3c(c2)n(C)c(=O)n3C)cc1 | i | 30 | i | i | i | i | i
COc1cc(OC)c(OC)cc1NC(=O)CC1COc2ccccc2O1 (centres undefined) | i | i | i | i | i | nt | nt
CC(=C/c1ccccc1)/C=N/NC(=O)c1ccc2nc[nH]c2c1 | i | i | i | i | i | nt | nt
CCCCNC(=O)C[C@@H]1C[C@@]2(C(=O)OCC)CCCC=C2N(Cc2ccc(Cl)cc2Cl)C1=O | i | nt | nt | nt | i | nt | nt
CCOC(=O)c1ccc(NC(=O)C2CCN(S(=O)(=O)c3ccccc3)CC2)cc1 | i | i | i | i | i | nt | nt
CCOC(=O)c1sc(NC(=O)CN2C(=O)NC3(CCCCCCC3)C2=O)c(C(=O)OCC)c1C | i | i | i | i | i | nt | nt
Cc1cc(-c2nnc(SCC(=O)Nc3ccccc3C(F)(F)F)o2)c(C)n1-c1ccccc1 | i | 21 | i | i | 42 | 24 | i
COc1ccc2oc(C(F)(F)C(F)F)cc(=O)c2c1 | i | i | i | i | i | nt | nt
CCCOc1c(OC)cccc1C1CC(=O)Nc2cc3c(cc21)OCO3 (centres undefined) | i | i | i | i | i | nt | nt
Cc1ccc([C@@H]2CC=C(C(=O)O)[C@H](c3ccc(Cl)cc3)N2S(=O)(=O)c2ccc(C)cc2)cc1 | i | i | i | i | i | nt | nt
CC1=NN(c2ccc(Cl)cc2)C(=O)C1C(c1ccccc1O)c1c(C)[nH]n(-c2ccc(Cl)cc2)c1=O (centres undefined) | nt | 20 | i | i | nt | i | i
N#Cc1cccc(NC(=O)COC(=O)c2cc(S(=O)(=O)Nc3ccccc3Cl)ccc2O)c1 | i | 20 | i | i | i | i | i
CC(=O)Nc1ccc(NC(=O)c2nccnc2C(=O)O)cn1 | i | i | i | i | i | nt | nt
COC(=O)c1ccc(NC(=O)C(=O)c2cccn2C)cc1 | i | i | i | i | i | nt | nt
SMILES | TAAR1 antag | OXTR agonist | OXTR potentiate | V1aR counter | TAAR1 ag | OXTR ag confirm | V1R ag counter 3x
Cc1ccc(OCCn2c(C)c(/C=N/n3cnnc3)c3ccccc32)cc1 | i | i | i | i | i | nt | nt
Cc1ncc(CN2CCC(CO)(CCOc3ccccc3)CC2)s1 | i | 21 | i | i | i | i | i
COc1cc(CNCc2ccccn2)ccc1OCc1ccc(Cl)cc1Cl | i | 25 | i | i | 45 | i | i
CN(c1ccc(C(=O)N2CCCCC2)cc1)S(=O)(=O)c1ccccc1 | i | 21 | i | i | i | i | i
C=CCN1C(=O)/C(=C/c2ccc(O)c(OC)c2)S/C1=N/c1nccs1 | 60 | 20 | i | i | i | 27 | 38
O=C(C1CCCCC1)N1CCCc2ccccc21 | i | 30 | i | i | i | i | i
CC1CC(C)CN(c2ccc(NS(=O)(=O)c3ccccc3)cc2C(=O)O)C1 (centres undefined) | i | i | i | i | i | nt | nt
CS(=O)(=O)N1CCCC(c2nc(-c3ccc(S(=O)(=O)NCc4ccccc4)cc3)no2)C1 (centres undefined) | nt | 20 | i | i | nt | i | i
CCSc1nsc(NC(=O)Nc2cccc(OC)c2)n1 | i | 22 | i | i | i | i | i
CC(C)(C)c1ccc(C(=O)CCC(=O)OCC(=O)NCCc2ccc(S(N)(=O)=O)cc2)cc1 | 62 | 20 | i | i | i | i | i
O=C(Nc1ncc([N+](=O)[O-])s1)c1cccs1 | i | 21! | i | i | i | i | i
CC(C)(C)OC(=O)C[C@H]1C/C=C\C[C@@H](CC(=O)N[C@@H](CO)Cc2ccccc2)C(=O)NC[C@@H](c2ccccc2)OC1=O | i | i | i | i | i | nt | nt
CCOc1ccc(OCC)c(NC(=O)CSc2nnnn2CC)c1 | i | 22 | i | i | i | i | i
CC(C)Oc1cccc(C(=O)C2CCCN(C(=O)c3noc4c3CCCC4)C2)c1 (centres undefined) | i | i | i | i | i | nt | nt
Cc1[nH]c2ccccc2c1/C=N/Nc1ccc([N+](=O)[O-])cc1 | i | 21 | i | i | i | 25 | 35
CCN1C(=O)N/C(=C/c2ccc(C)o2)C1=O | i | i | i | i | i | nt | nt
CN(C)S(=O)(=O)c1cccc(NC(=O)CNCc2ccccn2)c1 | i | i | i | i | i | nt | nt
COc1ccc(C)cc1N(CC(=O)N1CCCC1)S(C)(=O)=O | i | i | i | i | i | nt | nt
Cc1cccc(N2CCN(C(=O)c3ccccn3)CC2C)c1 (centres undefined) | i | i | i | i | i | nt | nt
O=C(CCCCCn1c(=S)[nH]c2ccc(N3CCOCC3)cc2c1=O)NCc1ccccc1Cl | i | i | i | i | i | nt | nt
COc1ccc(N=Cc2c(O)n(-c3ccc(OC)cc3)c(=O)c3ccccc23)cc1 | i | i | i | i | i | nt | nt
COc1ccc2c(c1)CC/C(=C\c1ccc(OC)c(Cn3nc(C)cc3C)c1)C2=O | i | 36 | i | i | 44 | i | i
O=C(Nc1ccc(-c2ccccc2)cc1)c1ccc2c(c1)S(=O)(=O)c1ccccc1C2=O | i | i | i | i | i | nt | nt
COc1ccc(C2=NO[C@@H]3C(=O)N(C4CCCCC4)C(=O)[C@H]23)cc1OC | i | 21 | i | i | i | i | i
C=CCN1C(=O)C(Cc2ccccc2Cl)SC1=Nc1ccc(C(=O)O)cc1 (centres undefined) | i | 21 | i | i | i | i | i
Cc1cc(C)c2nc(SCC#N)cc(C)c2c1 | i | i | i | i | i | nt | nt
COc1cccc(C(=O)/C=C/Nc2ccc(S(=O)(=O)Nc3ccc(C(C)=O)cc3)cc2)c1 | i | i | i | i | i | nt | nt
CCOC(=O)c1c(C)[nH]c(C(=O)COC(=O)C2CC2)c1C | i | nt | nt | nt | i | nt | nt
